b-catenin transl: modulators of beta-catenin nuclear translocation, primary screen, imaging, HeLa cells, immunofluorescence, high-content. AID 1665, 2009. nuclear translocation activity, % at 5 µM. hit rate 0.3% among 190,000;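 active means nuclear translocation activity above 50% at 5 µM, with a well cell count of 50 or more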;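 further: per-cell ratio of nuclear to cytoplasmic median beta-catenin stain intensity; plate controls were DMSO negative control for no effect and GSK-3 inhibitor IX positive control for full effect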
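Assay system: human HeLa cells, native beta-catenin; doses: 5 µM primary, 0.02–20 µM confirmation; incubation: compound treatment 24 h, 37°C, 5% CO2; technique: fluorescence imaging of beta-catenin antibody stain plus DAPI; measure: % activation, nuclear-to-cytoplasmic median beta-catenin signal ratio per cell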
Lmaj promast: Leishmania major promastigote growth inhibition, primary screen | Leishmania major promastigotes, resazurin fluorescence viability | inhibition, % at 10 µM | hit rate 9% among 200,000; in the data active means inhibition above about 50%;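 further: promastigotes grown with compound for 44 hours at 28 °C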
Dynein cargo inh: inhibitors of GR-EGFP nuclear translocation, primary screen, dynein cargo transport inhibitor project, imaging, high-content, 3617.4 mouse cells; test concentration mostly 20 µM; stimulated with dexamethasone, 1 µM; hits give low values; z-score, hits read low; AID 1381, 2008; hit rate 0.47% among 220,000;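 active means plate z-score of nuclear minus cytoplasmic receptor signal below a set negative limit, without overly bright fluorescence or cell loss, cut at about -3.5 in these data, passing the limit was not always enough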;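 further: z-score of nuclear minus cytoplasmic ring GR-EGFP intensity difference per well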
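Also added: dexamethasone, 1.0 µM final. Medium: tet-free, stripped-serum medium. Detection: fixed, Hoechst-stained cells imaged at 10x for EGFP. Read-out: nuclear-to-cytoplasmic GR-EGFP distribution per well. Times: induction 48 h, compound 1 h, agonist 30 min.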
MT stabilize HCS: microtubule stabilizers in HeLa cells, primary screen, imaging, high-content imaging; HeLa tubulin immunostaining HCS, 24 h; share of cells brighter than vehicle mean+2SD; % tubulin-high responders, % at 10 µM; AID 2205, 2009; hit rate 0.83% among 200,000;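 active means plate Z-score above 3 for both tubulin-high and condensed-nucleus cell shares, with cell loss under 80%, at 10 µM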;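 further: anti alpha tubulin signal scored within the nucleus-defined area of each cell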
CHOP inh: inhibitors of CHOP promoter induction, primary screen, cell-based, unfolded protein response, luciferase reporter; AID 2732, 2010; inhibition, % at 10 µM; hit rate 3.8% among 220,000; CHO-K1 CHOP-promoter luciferase, tunicamycin-induced, 15-18 h;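 active means compounds that reduced the stress-induced luciferase reporter signal by more than about 70% of percent inhibition, limit read from the data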;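 further: 0% = tunicamycin plus vehicle and 100% = wells without tunicamycin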
Autophagy mod: autophagy modulators in MEF cells, primary screen, imaging, high-content, MEF GFP-LC3. MEF GFP-LC3 puncta imaging; test concentration mostly 10 µM. calls only at 10 µM (by protocol). hit rate 0.98% among 190,000. AID 463193, 2010;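 active means percentage of spot-positive cells more than 3 SD above its plate mean, without a fluorescence outlier flag or 80% toxicity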;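 further: spot-positive cell cutoff set from DMSO-treated cells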
Starred values were filed as active, the others as inactive; i = inactive; nt = no result shown; + = active, no number. In the library only some 12% were active in any assay of this set; here they are far more common.

SMILES | b-catenin transl | Lmaj promast | Dynein cargo inh | MT stabilize HCS | CHOP inh | Autophagy mod
CCCCCC1CC(CC(=O)NC(=S)Nc2ccc([N+](=O)[O-])cc2)C(=O)O1 (stereo not given) | 12 | -1 | 1.8 | 5 | 85* | i
Cc1ccc(N2CCN(CC(O)COC3CCCCC3)CC2)cc1 (stereo not given) | 1 | 97* | 1.2 | 3 | 7 | i
CC(C)OP(=O)(OC(C)C)C(C)NC(=O)Cc1ccccc1 (stereo not given) | -2 | -7 | -1.5 | 2 | 21 | i
Oc1ccc(Br)cc1/C=N/Nc1nc(N2CCCCC2)nc(N2CCOCC2)n1 | 0 | 91* | 0.62 | 3 | 15 | i
CCOc1ccc2[nH]c(=O)c(C(c3nnnn3C3CCCCC3)N3CCN(CC)CC3)cc2c1 (stereo not given) | -2 | -8 | -0.22 | 6 | -1 | i
CCCCCCNCc1ccc(Br)cc1 | 4 | 86* | 0.86 | 3 | 23 | i
CCc1cc(=O)oc2cc(OCC(=O)N3CCc4ccccc43)ccc12 | -1 | nt | nt | nt | nt | nt
N=c1c2c(n(Cc3cccc(Cl)c3)c3c1CCC3)CCCC2 | -1 | 100* | 0.0024 | 2 | 27 | i
CCN1C(=O)/C(=C\c2cn(-c3ccccc3)nc2-c2cccnc2)SC1=S | 0 | 24 | 0.9 | 1 | 56 | +
Cc1cccc(NC(=O)c2cc(NC(=O)c3ccco3)ccc2Cl)n1 | -1 | 85* | -0.72 | 2 | 16 | i
COC(=O)c1[nH]c2c(c1C)C(=O)CC(c1cc(OC)ccc1OC)C2 (stereo not given) | -2 | 18 | 0.51 | 27* | nt | nt
COCCN1CSC(=S)N(Cc2ccco2)C1 | 2 | 85* | -2.2 | 9 | -191 | i
CCOc1cccc(-c2nnc3sc(COc4ccc(C)cc4)nn23)c1 | 0 | -8 | -0.85 | 2 | 70* | i
Cc1ccc(CN=c2c([N+](=O)[O-])nn(-c3ccc(Cl)cc3)n2O)cc1 | -3 | 7 | -0.78 | 4 | -1 | i
c1cc(CN2CCCCC2)cc(OCCCNc2nc3ccccc3s2)c1 | nt | nt | nt | nt | -14 | nt
CC(NC(=O)N(Cc1ccccc1)Cc1ccc2c(c1)OCO2)(C(F)(F)F)C(F)(F)F | nt | 94* | 0.65 | 3 | 59 | i
Cc1c(NC(=O)Cn2ccc([N+](=O)[O-])n2)c(=O)n(-c2ccccc2)n1C | -2 | -4 | 1 | 4 | -2 | i
CCOC(=O)c1sc(/N=C/c2c(C)[nH]n(-c3ccccc3)c2=O)c(C#N)c1C | nt | -3 | -0.45 | 1 | -22 | i
COC(=O)c1ccc(Cc2ccc(C(=O)OC)o2)o1 | 0 | -2 | -0.049 | 3 | -40 | i
Cc1nn(-c2ccccc2)c2nc(-c3ccncc3)cc(C(=O)NCc3ccco3)c12 | -6 | 45 | -0.5 | 4 | 72* | i
OCCC1CN(Cc2cnc(-c3ccccc3)s2)CCN1C1CCCCC1 (stereo not given) | -2 | 81* | -0.21 | 3 | 2 | i
CCSc1nc2c([nH]c3ccccc32)c(=O)n1C | nt | -7 | 0.45 | 3 | 77* | i
COc1ccc(C(=O)N(C)C2CCN(C)CC2)cc1S(=O)(=O)Nc1cc(Cl)ccc1Cl | -3 | nt | -0.11 | nt | -1 | nt
Cc1ccc(S(=O)(=O)CCC(=O)Nc2ccc(S(=O)(=O)N(C)C)cc2)cc1 | -4 | -3 | -1.2 | 2 | -2 | i
Cc1ccc(-n2ncc3c(=O)n(-c4ccc(C)c(C)c4)c(C)nc32)cc1 | -1 | 2 | 0.0091 | 5 | 73* | i
SMILES | b-catenin transl | Lmaj promast | Dynein cargo inh | MT stabilize HCS | CHOP inh | Autophagy mod
CC(=O)N1C(O)CC(C)N1c1ccccc1 (stereo not given) | 3 | -6 | -0.22 | 2 | -1 | i
c1ccc(N(c2ccccc2)c2nc(-n3ccnc3)nc(-n3ccnc3)n2)cc1 | -5 | 28 | 0.71 | 6 | 15 | i
COc1cc2nc(CN3CCC(C(O)(c4ccccc4)c4ccccc4)CC3)[nH]c(=O)c2cc1OC | 2 | 23 | 0.62 | 5 | 13 | i
CCOC(=O)c1cc2sccc2n1CC(=O)N1CCCc2ccccc21 | 0 | 92* | -0.47 | 2 | 42 | i
CCOCCCNC(=O)C(c1ccc(OC)cc1)N(Cc1ccc2c(c1)OCO2)C(=O)c1ccccc1O (stereo not given) | -1 | 5 | 0.51 | 2 | -1 | i
O=C(Nc1ccc(S(=O)(=O)N2CCCC2)cc1)C1COc2ccccc2O1 (stereo not given) | 1 | -2 | -0.048 | 3 | 17 | i
C=CCc1cccc([C@@H]2[C@@H](C)CC[C@H]3C(=O)N4[C@@H](c5cc(OC)c(OC)c(OC)c5)c5[nH]c6ccccc6c5C[C@H]4C(=O)N23)c1 | nt | 19 | 0.4 | 5 | 40 | i
O=C(c1cccnc1)N1CCN(CCCc2ccccc2)CC1 | -3 | 80* | -0.73 | 2 | -4 | i
O=C(Nc1ccccc1N1CCN(c2ccccc2)CC1)c1ccccc1 | 1 | 8 | -0.032 | 2 | 14 | i
C=CCNc1nc(Nc2ccc([N+](=O)[O-])cc2)nc(N2CCCC2)n1 | 1 | 81* | -1.2 | 2 | -4 | i
COc1ccc(C(=O)NC(=S)Nc2cc(C)ccn2)cc1[N+](=O)[O-] | nt | 62* | 0.8 | 2 | -29 | i
CCC(Oc1ccccc1)C(=O)Nc1ccsc1C(=O)OC (stereo not given) | 1 | 74* | 1.4 | 4 | 14 | i
Cc1cc(C(=O)Nc2c(C)nn(Cc3ccc(Cl)cc3)c2C)no1 | -2 | -4 | 0.93 | 2 | -8 | i
CCOC(=O)CC(=O)NC1(Cc2ccc(O)cc2)CCCCC1 | -2 | -4 | -0.84 | 4 | -5 | i
O=C(COc1ccc(S(=O)(=O)NC2CCCCC2)cc1)N1CCN(c2ccc(F)cc2)CC1 | -2 | 16 | -0.85 | 4 | 58 | i
Cc1cc(C(=O)N/N=C/c2ccco2)c2ccccc2n1 | -5 | 15 | 0.93 | 7 | 18 | i
CN(C)c1ccc(/C=N/NC(=O)c2ccccc2)cc1 | 2 | -1 | 0.2 | 14* | -2 | i
Cc1ccc2c(c1)NC(=O)c1cc([N+](=O)[O-])ccc1O2 | -1 | 0 | -0.073 | 1 | 10 | i
C=CCN1C(=O)/C(=C/c2ccc(N(C)C)cc2)S/C1=N\c1nnc(CC)s1 | 4 | 5 | -3.3 | 3 | 104* | +
CCCc1cc2c(=O)c(-c3ccc4c(c3)OCCO4)coc2cc1OS(C)(=O)=O | -1 | 76* | -0.49 | 3 | -16 | i
Cc1oc2ccc(O)cc2c1C(=O)c1ccc(Cl)cc1 | -16 | 34 | 1.2 | 1 | 71* | i
COc1ccccc1NS(=O)(=O)c1cccc(C(=O)N/N=C/c2ccc(N3CCOCC3)cc2)c1 | nt | 52* | -0.31 | 2 | -14 | i
CN(C)CCCNc1nc(-c2ccccc2)nc2ccccc12 | 0 | nt | 0.34 | nt | 6 | nt

Screens as filed in PubChem BioAssay.
